According to ChEMBL document CHEMBL3865820, “Bioactive Dibenzo-α-pyrone Derivatives from the Endophytic Fungus Rhizopycnis vagum Nitaf22” (J Nat Prod, 2016):
Values after ≈ are worked out from the molar mass of the structure shown.

Assays:
[1] = tested on: Pseudomonas amygdali pv. lachrymans; assay: Antibacterial activity against Pseudomonas lachrymans ATCC 11921 by broth dilution colorimetric assay; assay type: functional
How it was run: (§1)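 Modified broth dilution colorimetric assay in 96-well plates, run against a plant- and human-pathogen panel. Both MIC and median inhibitory concentration (IC50) were determined. Streptomycin sulfate served as the positive control.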

[2] = Antibacterial activity against Ralstonia solanacearum ATCC 11696 by broth dilution colorimetric assay; assay type: functional, Ralstonia solanacearum K60-1
How it was run: (§2)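 Modified broth dilution colorimetric assay in 96-well plates, reporting both minimum inhibitory concentration (MIC) and median inhibitory concentration (IC50). Streptomycin sulfate served as positive control.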

Bacillus subtilis [3] = assay: Antibacterial activity against Bacillus subtilis ATCC 11562 by broth dilution colorimetric assay; assay type: functional; how it was run: as §1
Pyricularia oryzae = assay: Antifungal activity against Magnaporthe oryzae assessed as inhibition of spore germination after 8 hrs by microscopic analysis; assay type: functional
How it was run: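 Spores taken from 7-day-old M. oryzae cultures (2 × 10^6 spores per mL). Compound in 10% aqueous ethanol was mixed 1:1 with the spore suspension on a concave slide and kept in a dark moist chamber at 25 °C for 8 h. Germination was counted by microscope. Inhibition % = [(Gc − Gt)/Gc] × 100 against 10% ethanol control, with triplicates. IC50 was obtained by linear regression; carbendazim served as positive control.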

[4] = Cytotoxicity against human Capan2 cells by MTT assay; assay type: functional, cell-based; conditions: Capan-2
How it was run: (§3)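 Microculture tetrazolium (MTT) assay on a panel of human carcinoma cell lines: colon HCT-116, hepatocellular HepG2, gastric BGC-823, NSCLC NCI-H1650, ovarian A2780, melanoma A375, lung adenocarcinoma A549, breast MCF-7 and pancreatic Capan2. IC50 values are reported in μM.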

[5] = tested on: Xanthomonas euvesicatoria; assay: Antibacterial activity against Xanthomonas vesicatoria ATCC 11633 by broth dilution colorimetric assay; assay type: functional; how it was run: as §1
[6] = tested on: Staphylococcus haemolyticus; assay: Antibacterial activity against Staphylococcus haemolyticus ATCC 29970 by broth dilution colorimetric assay; assay type: functional; how it was run: as §1
[7] = Cytotoxicity against human HCT116 cells by MTT assay; assay type: functional, cell-based; conditions: HCT-116; how it was run: as §3
[8] = tested on: Agrobacterium tumefaciens; assay: Antibacterial activity against Agrobacterium tumefaciens ATCC 11158 by broth dilution colorimetric assay; assay type: functional; how it was run: as §1
[9] = Cytotoxicity against human A375 cells by MTT assay; assay type: functional, cell-based; conditions: A-375; how it was run: as §3
[10] = Cytotoxicity against human MCF7 cells by MTT assay; assay type: functional, cell-based; how it was run: as §3
[11] = Cytotoxicity against human A549 cells by MTT assay; assay type: functional, cell-based; how it was run: as §3
[12] = Cytotoxicity against human MOLT3 cells; assay type: functional, cell-based; conditions: MOLT-3
[13] = Cytotoxicity against human HeLa cells; assay type: functional, cell-based
[14] = Cytotoxicity against human A549 cells; assay type: functional, cell-based
[15] = Cytotoxicity against human MRC5 cells; assay type: toxicity, cell-based
[16] = Cytotoxicity against human HepG2 cells; assay type: functional, cell-based
[17] = Cytotoxicity against human HepG2 cells by MTT assay; assay type: functional, cell-based; how it was run: as §3
[18] = Cytotoxicity against human HuCCa1 cells; assay type: functional, cell-based; conditions: HuCC-A1
[19] = Cytotoxicity against human MDA-MB-231 cells; assay type: functional, cell-based
[20] = Cytotoxicity against human T47D cells; assay type: functional, cell-based
[21] = Cytotoxicity against human BGC823 cells by MTT assay; assay type: functional, cell-based; conditions: BGC-823; how it was run: as §3
[22] = Cytotoxicity against human A2780 cells by MTT assay; assay type: functional, cell-based; how it was run: as §3
[23] = Cytotoxicity against human NCI-H1650 cells by MTT assay; assay type: functional, cell-based; how it was run: as §3
[24] = tested on: Pseudomonas amygdali pv. lachrymans; assay: Antibacterial activity against Pseudomonas lachrymans ATCC 11921 after 24 hrs by MTT based broth dilution colorimetric assay; assay type: functional; conditions: ATCC 11921, 24 h; how it was run: as §2
[25] = tested on: Agrobacterium tumefaciens; assay: Antibacterial activity against Agrobacterium tumefaciens ATCC 11158 after 24 hrs by MTT based broth dilution colorimetric assay; assay type: functional; conditions: ATCC 11158, 24 h
Bacillus subtilis [26] = assay: Antibacterial activity against Bacillus subtilis ATCC 11562 after 24 hrs by MTT based broth dilution colorimetric assay; assay type: functional; conditions: ATCC 11562, 24 h
[27] = tested on: Xanthomonas euvesicatoria; assay: Antibacterial activity against Xanthomonas vesicatoria ATCC 11633 after 24 hrs by MTT based broth dilution colorimetric assay; assay type: functional; conditions: ATCC 11633, 24 h; how it was run: as §2

Structure (SMILES)	IC50 [1] [µg/mL]	MIC [1] [µg/mL]	MIC [2] [µg/mL]	IC50 (Bacillus subtilis [3]) [µg/mL]	MIC (Bacillus subtilis [3]) [µg/mL]	IC50 (Pyricularia oryzae) [µg/mL]	IC50 [4] [µM]	MIC [5] [µg/mL]	MIC [6] [µg/mL]	IC50 [7] [µM]	IC50 [8] [µg/mL]	MIC [8] [µg/mL]	IC50 [9] [µM]	IC50 [10] [µM]	IC50 [11] [µM]	IC50 [17] [µM]	IC50 [21] [µM]	IC50 [22] [µM]	IC50 [23] [µM]	IC50 [2] [µg/mL]	also measured
COc1cc(O)c2c(=O)oc3c(c2c1)[C@@](C)(O)C[C@@H](OC)[C@@]31C[C@@H](O)C(=O)O1	44.7 (≈ 114 µM)	100 (≈ 255 µM)	> 200	45.5 (≈ 116 µM)	75 (≈ 191 µM)	> 200	> 50	> 200	> 200	> 50	56.7 (≈ 145 µM)	100 (≈ 255 µM)	> 50	> 50	> 50	–	–	–	–	–	–
COc1cc(O)c2c(=O)oc3c(c2c1)[C@@](C)(O)C[C@H](OC)[C@@]31C[C@@H](O)C(=O)O1	–	> 200	> 200	–	> 200	–	–	> 200	> 200	–	–	> 200	–	–	–	–	–	–	–	–	–
COC1=C(Cl)[C@](C)(O)c2c(oc(=O)c3c(O)cc(OC)cc23)C1=O	–	> 200	> 200	21.6 (≈ 61.2 µM)	50 (≈ 142 µM)	12 (≈ 34 µM)	–	> 200	> 200	4.2	–	> 200	–	–	–	5.9	7.8	3.6	3.2	–	IC50 [12]: 1.1 to 12.6 µM; IC50 [13]: 1.1 to 12.6 µM; IC50 [14]: 1.1 to 12.6 µM; IC50 [15]: 1.1 to 12.6 µM; IC50 [16]: 1.1 to 12.6 µM; IC50 [18]: 1.1 to 12.6 µM; IC50 [19]: 1.1 to 12.6 µM; IC50 [20]: 1.1 to 12.6 µM
Cc1c(Cl)c(O)cc2oc(=O)c3c(O)cc(O)cc3c12	–	> 200	50 (≈ 171 µM)	18.6 (≈ 63.6 µM)	50 (≈ 171 µM)	9.9 (≈ 33.8 µM)	–	75 (≈ 256 µM)	> 200	> 10	16.3 (≈ 55.7 µM)	50 (≈ 171 µM)	–	–	–	> 10	> 10	> 10	> 10	12.4 (≈ 42.4 µM)	IC50 [5]: 22.7 µg/mL (≈ 77.6 µM)
COC1=C(N)[C@](C)(O)c2c(oc(=O)c3c(O)cc(OC)cc23)C1=O	–	> 200	> 200	–	> 200	–	–	> 200	> 200	–	–	> 200	–	–	–	–	–	–	–	–	–
COc1cc(O)c2c(=O)oc3c(O)c(OC)c(Cl)c(C)c3c2c1	16.4 (≈ 48.7 µM)	50 (≈ 148 µM)	50 (≈ 148 µM)	22.4 (≈ 66.5 µM)	50 (≈ 148 µM)	> 200	–	50 (≈ 148 µM)	50 (≈ 148 µM)	> 10	15 (≈ 44.5 µM)	50 (≈ 148 µM)	–	–	–	> 10	> 10	> 10	> 10	24.2 (≈ 71.9 µM)	IC50 [5]: 15.9 µg/mL (≈ 47.2 µM); IC50 [6]: 26.7 µg/mL (≈ 79.3 µM)
COc1cc(O)c2c(=O)oc3cc(O)cc(C)c3c2c1	–	–	–	–	–	–	> 50	–	–	> 50	–	–	> 50	> 50	70.4	–	–	–	–	–	IC50 [24]: 16.7 to 34.3 µg/mL (≈ 61.3 to 126 µM); IC50 [25]: 16.7 to 34.3 µg/mL (≈ 61.3 to 126 µM); IC50 (Bacillus subtilis [26]): 16.7 to 34.3 µg/mL (≈ 61.3 to 126 µM); IC50 [27]: 16.7 to 34.3 µg/mL (≈ 61.3 to 126 µM)
COc1cc(O)c2c(=O)oc3c(c2c1)[C@@](C)(O)C(Cl)=C(O)C3=O	4.3 (≈ 12.7 µM)	25 (≈ 73.8 µM)	50 (≈ 148 µM)	44.6 (≈ 132 µM)	100 (≈ 295 µM)	–	> 50	100 (≈ 295 µM)	25 (≈ 73.8 µM)	37.3	47.3 (≈ 140 µM)	100 (≈ 295 µM)	> 50	> 50	25.5	–	–	–	–	36.5 (≈ 108 µM)	IC50 [5]: 52.5 µg/mL (≈ 155 µM); IC50 [6]: 7 µg/mL (≈ 20.7 µM)
COC(=O)Nc1nc2ccccc2[nH]1 [CARBENDAZIM]	–	–	–	–	–	6.9 (≈ 36.1 µM)	–	–	–	–	–	–	–	–	–	–	–	–	–	–	–
Cc1cc(O)cc2oc(=O)c3c(O)cc(O)cc3c12 [ALTERNARIOL]	3.5 (≈ 13.6 µM)	25 (≈ 96.8 µM)	25 (≈ 96.8 µM)	7 (≈ 27.1 µM)	50 (≈ 194 µM)	> 200	–	25 (≈ 96.8 µM)	50 (≈ 194 µM)	> 10	11.4 (≈ 44.1 µM)	50 (≈ 194 µM)	–	–	–	> 10	> 10	> 10	> 10	5.5 (≈ 21.3 µM)	IC50 [5]: 4.9 µg/mL (≈ 19 µM); IC50 [6]: 7.9 µg/mL (≈ 30.6 µM)
COc1cc(O)c2c(=O)oc3cc(O)c(Cl)c(C)c3c2c1	–	–	–	–	–	–	> 50	–	–	> 50	–	–	> 50	> 50	> 50	–	–	–	–	–	IC50 [24]: 16.7 to 34.3 µg/mL (≈ 54.5 to 112 µM); IC50 [25]: 16.7 to 34.3 µg/mL (≈ 54.5 to 112 µM); IC50 (Bacillus subtilis [26]): 16.7 to 34.3 µg/mL (≈ 54.5 to 112 µM); IC50 [27]: 16.7 to 34.3 µg/mL (≈ 54.5 to 112 µM)
CC(=O)O[C@H]1C(=O)[C@@]2(C)[C@H]([C@H](OC(=O)c3ccccc3)[C@]3(O)C[C@H](OC(=O)[C@H](O)[C@@H](NC(=O)c4ccccc4)c4ccccc4)C(C)=C1C3(C)C)[C@]1(OC(C)=O)CO[C@@H]1C[C@@H]2O [PACLITAXEL]	–	–	–	–	–	–	0.017	–	–	0.0009 to 0.004	–	–	0.022	0.0006	0.023	0.012	0.0033	0.038	0.068	–	–
CN[C@@H]1[C@H](O[C@H]2[C@H](O[C@H]3[C@H](O)[C@@H](O)[C@H](N=C(N)N)[C@@H](O)[C@@H]3N=C(N)N)O[C@@H](C)[C@]2(O)C=O)O[C@@H](CO)[C@H](O)[C@H]1O.CN[C@@H]1[C@H](O[C@H]2[C@H](O[C@H]3[C@H](O)[C@@H](O)[C@H](N=C(N)N)[C@@H](O)[C@@H]3N=C(N)N)O[C@@H](C)[C@]2(O)C=O)O[C@@H](CO)[C@H](O)[C@H]1O.O=S(=O)(O)O.O=S(=O)(O)O.O=S(=O)(O)O [STREPTOMYCIN SULFATE]	2.3	7.5	5	1.4	5	–	–	10	5	–	1.4	5	–	–	–	–	–	–	–	1.2	IC50 [5]: 2.6 µg/mL; IC50 [6]: 1.4 µg/mL
COc1cc(O)c2c(=O)oc3c(O)c(OC)cc(C)c3c2c1	–	> 200	> 200	–	> 200	> 200	–	> 200	> 200	> 10	–	> 200	–	–	–	> 10	> 10	> 10	> 10	–	–
COC1=C[C@](C)(O)c2c(oc(=O)c3c(O)cc(OC)cc23)C1=O	–	> 200	> 200	–	> 200	82.1 (≈ 258 µM)	> 50	> 200	> 200	> 50	–	> 200	> 50	> 50	> 50	–	–	–	–	–	–
